The values below come from ChEMBL document CHEMBL3612004, “Primaquine-pyrimidine hybrids: synthesis and dual-stage antiplasmodial activity” (Eur J Med Chem, 2015).

Data set [1] concerns Plasmodium berghei. The data set can be described thus: Antiplasmodial activity against liver-stage of Plasmodium berghei expressing firefly luciferase infected in human Huh-7 cells after 48 hrs by bioluminescence assay. The format is functional, organism-based. The conditions noted are these: Huh-7, Liver. In outline: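 Huh-7 hepatoma cells were grown in RPMI 1640 with 10% FBS, NEAA, glutamine and 10 mM HEPES pH 7, at 37 °C and 5% CO2, and seeded at 1.0 × 10^4 per well the day before. Compound medium went on about 1 h before fresh A. stephensi sporozoites of firefly-luciferase P. berghei, followed by centrifugation at 1700 g for 5 min. Luminescence was read 48 h post-infection, and IC50 came from dose–response.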

Another data set concerns Plasmodium falciparum. In words: Antiplasmodial activity against blood stage of chloroquine-sensitive Plasmodium falciparum NF54 by parasite lactate dehydrogenase assay. The format is functional, organism-based. The procedure, abridged: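 Asexual P. falciparum was kept in continuous culture (modified Trager–Jensen) and read out by parasite lactate dehydrogenase. DMSO stocks were 20 mg/ml, tested as suspensions and diluted 2-fold in complete medium to 10 concentrations. Chloroquine and artesunate served as references. IC50 came from non-linear dose–response fitting; values are the mean of three observations.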

A short description of data set [2]: Cytotoxicity against human HuH7 cells assessed as effect on cell proliferation at 1 to 10 uM by Alamar Blue assay. The format is cell-based. The conditions noted are these: huh-7, 10 µM. In outline:
(§1)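 Huh-7 viability was measured by Alamar Blue in parallel with the 48 h sporozoite infection assay, in RPMI 1640/10% FBS/HEPES medium at 37 °C and 5% CO2. The initial screen tested each compound at […], scoring cell confluence and proliferation.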

Data set [3] concerns Plasmodium berghei. In words: Ratio of primaquine IC50 to compound IC50 for liver-stage of Plasmodium berghei expressing firefly luciferase infected in human Huh-7 cells. The format is functional.
Data set [4] in a line: Selectivity index, ratio of CC50 for human HuH7 cells to IC50 for liver-stage of Plasmodium berghei expressing firefly luciferase infected in human Huh-7 cells. The format is functional.
Data set [5] can be described thus: Cytotoxicity against human HuH7 cells assessed as cell viability by Alamar Blue assay. The format is cell-based, Huh-7. In outline: as §1
(In general: The colour change of resazurin is a common sign of viable cells or microbes.)

The test system of data set [6] is Plasmodium berghei. The data set can be described thus: Antiplasmodial activity against Plasmodium berghei ANKA expressing luciferase infected in C57Bl/6J mouse assessed as reduction of liver parasite load at 50 mg/kg, po administered 8 hrs prior to parasite infection measured after 24 hrs. The format is functional, organism-based. The note with it: in the assay text read “measured after 47 hrs” for “measured after 24 hrs”. In outline:
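C57Bl/6J mice were inoculated intravenously with 5 × 10^3 luciferase-expressing P. berghei ANKA sporozoites from A. stephensi salivary glands. Drug was given at 50 mg/kg by oral gavage as a sunflower-oil suspension from a DMSO stock, 8 h before, at, and 24 h after infection; controls got vehicle. Livers were homogenized in guanidine thiocyanate denaturing solution 47 h post-infection to quantify parasite load.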

Activity calls are given as the source filed them. The rule behind the calls is not given here.

As to `O=C1C(O)=C([C@H]2CC[C@H](c3ccc(Cl)cc3)CC2)C(=O)c2ccccc21` [ATOVAQUONE], in the data set on Plasmodium berghei [1], the IC50 (as a rule, the point on the concentration scale where inhibition reaches its midpoint) amounted to 1.8 nM.
In the case of `COc1cc(NC(C)CCCNc2nc(C)c(C(=O)OC(C)C)c(-c3ccccc3[N+](=O)[O-])n2)c2ncccc2c1` (stereo unspecified), the midpoint of inhibition in the data set with Plasmodium falciparum, the IC50, lay at 2790 nM. Further, the Activity entry in data set [2] is recorded as “Non-toxic”.
In the data set on Plasmodium falciparum, `C[C@H]1[C@H](OC(=O)CCC(=O)O)O[C@@H]2O[C@@]3(C)CC[C@H]4[C@H](C)CC[C@@H]1[C@@]24OO3` [ARTESUNATE] gave an IC50 of 4.4 nM.
Turning to `CCOC(=O)c1c(C)nc(NCCCC(C)Nc2cc(OC)cc3cccnc23)nc1-c1ccccc1` (stereo unspecified), the IC50 in the data set with Plasmodium berghei [1] came out at 1260 nM; with Plasmodium falciparum it was 4320 nM. Further, the Activity result in data set [2] is “Non-toxic”. For the same compound, the “Ratio IC50” value in the data set on Plasmodium berghei [3] is on record as 6.7. Moreover, in data set [4], the “Ratio CC50/IC50” value was greater than 79.3. Besides, the CC50 (in general, the concentration giving 50% cytotoxicity) in data set [5] was greater than 100000 nM.
Take `COc1cc(NC(C)CCCN)c2ncccc2c1` (stereo unspecified) [PRIMAQUINE]: the IC50 in the data set with Plasmodium berghei [1] was determined as 8430 nM; with Plasmodium falciparum it was 892 nM.
With `COc1cc(NC(C)CCCNc2nc(C)c(C(=O)OC(C)C)c(-c3cccc([N+](=O)[O-])c3)n2)c2ncccc2c1` (stereo unspecified), the IC50 in the data set on Plasmodium berghei [1] was determined as 1500 nM; in the data set on Plasmodium falciparum, 2670 nM. In data set [2], the Activity result is recorded as “Non-toxic”. For the same compound, in data set [4], the “Ratio CC50/IC50” value is reported as greater than 66.6. In data set [5], the CC50 is greater than 100000 nM. The result with Plasmodium berghei [6] was inactive.
Regarding `COc1cc(NC(C)CCCNc2nc(C)c(C(=O)OC(C)C)c(-c3ccccc3)n2)c2ncccc2c1` (stereo unspecified), the IC50 in the data set with Plasmodium falciparum is 4800 nM. The Activity result in data set [2] is “Non-toxic”.
`COC(=O)c1c(C)nc(NCCCC(C)Nc2cc(OC)cc3cccnc23)nc1C` (stereo unspecified) displayed an IC50 in the data set with Plasmodium falciparum of 2000 nM. In data set [2], the Activity result is recorded as “Non-toxic”.
In the data set on Plasmodium falciparum, `COc1cc(NC(C)CCCNc2nc(C)c(C(=O)OC(C)C)c(-c3ccc([N+](=O)[O-])cc3)n2)c2ncccc2c1` (stereo unspecified) displayed an IC50 of 1930 nM. Moreover, the Activity result in data set [2] is given as “Non-toxic”.
Turning to `CCOC(=O)c1c(C)nc(NCCCC(C)Nc2cc(OC)cc3cccnc23)nc1C` (stereo unspecified), the IC50 turned out to be 1860 nM with Plasmodium berghei [1] and 3780 nM in the data set on Plasmodium falciparum. Moreover, in data set [2], the Activity entry is on record as “Non-toxic”. Also, the “Ratio CC50/IC50” value in data set [4] stood at 32.6. In addition, the CC50 in data set [5] worked out at 61000 nM.
Turning to `CCOC(=O)c1c(C)nc(NCCCC(C)Nc2cc(OC)cc3cccnc23)nc1-c1ccc(F)cc1` (stereo unspecified), inhibition in the data set with Plasmodium falciparum was half-maximal at 3430 nM (IC50). For the same compound, the Activity result in data set [2] is given as “Non-toxic”.
`CCOC(=O)c1c(C)nc(NCCCC(C)Nc2cc(OC)cc3cccnc23)nc1-c1ccc(OC)cc1` (stereo unspecified): the IC50 worked out at 1570 nM with Plasmodium berghei [1] and 3280 nM in the data set with Plasmodium falciparum. Also, in data set [2], the Activity result is “Non-toxic”. For the same compound, the “Ratio CC50/IC50” value in data set [4] is greater than 63.6. Besides, in data set [5], the CC50 was greater than 100000 nM.
